From ChEMBL document CHEMBL1126857, “14 beta-[(p-nitrocinnamoyl)amino]morphinones, 14 beta-[(p-nitrocinnamoyl)amino]-7,8-dihydromorphinones, and their codeinone analogues: synthesis and receptor activity” (J Med Chem, 1993)

Legend:
Mu-type opioid receptor = Mu-type opioid receptor (Bos taurus, UniProt P79350); assay: Binding affinity against mu opioid receptor from calf frontal cortex.
In short: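 Calf frontal cortex membranes (10 mg wet weight), prewashed and preincubated 15 min at 37 °C, in 50 mM Tris-HCl pH 7.5 with 10 mM MgSO4 and 0.5 mM EDTA. Competition against 0.8 nM [3H]DAMGO at eight ligand concentrations, 30 min at 37 °C, in triplicate. Nonspecific binding with 1 μM naloxone. Filtration, then scintillation counting; IC50 taken.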

[1] = Tested for its binding effect on [3H]- DAMGO in bovine striatal membrane at 20 nM; type: functional, cell membranes, Bos taurus, Striatum
In short: (§1)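 Bovine striatal membranes (10 mg protein) pretreated 60 min at 25 °C with or without 20 nM ligand in 50 mM Tris-HCl pH 7.5, then washed by centrifugation five times. [3H]DAMGO saturation, 0.05–6.4 nM, 60 min at 25 °C, then filtration. Nonspecific binding with 10 μM naloxone; Bradford protein. Kd/Bmax by nonlinear regression; triplicate, three experiments.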

[2] = Bmax value expressed in (f mol bound)/mg of protein; in short: as §1

Sequence of Mu-type opioid receptor (P79350 whole entry): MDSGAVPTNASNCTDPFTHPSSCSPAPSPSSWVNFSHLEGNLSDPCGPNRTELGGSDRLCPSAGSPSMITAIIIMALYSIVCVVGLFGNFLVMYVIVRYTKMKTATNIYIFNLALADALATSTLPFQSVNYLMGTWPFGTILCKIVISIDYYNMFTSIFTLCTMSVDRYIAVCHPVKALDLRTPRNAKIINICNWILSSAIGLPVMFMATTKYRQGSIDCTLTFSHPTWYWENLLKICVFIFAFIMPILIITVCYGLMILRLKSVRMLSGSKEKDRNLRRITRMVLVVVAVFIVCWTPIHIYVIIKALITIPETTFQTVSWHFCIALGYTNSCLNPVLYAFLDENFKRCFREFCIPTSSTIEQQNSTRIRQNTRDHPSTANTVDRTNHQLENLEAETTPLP

With COc1ccc2c3c1O[C@@]1(C)C(=O)CC[C@@]4(NC(=O)/C=C/c5ccc([N+](=O)[O-])cc5)C(C2)N(CC2CC2)CCC314 (some centres not stated) the IC50 (Mu-type opioid receptor) was 32 nM.
In the case of COc1ccc2c3c1O[C@@]1(C)C(=O)C=C[C@@]4(NC(=O)/C=C/c5ccc([N+](=O)[O-])cc5)C(C2)N(C)CCC314 (some centres not stated), the IC50 (Mu-type opioid receptor) is reported as 36.2 nM.
Compound O=C(/C=C/c1ccc([N+](=O)[O-])cc1)N[C@@]12CCC(=O)[C@@H]3Oc4c(O)ccc5c4[C@@]31CCN(CC1CC1)[C@@H]2C5 has an IC50 (Mu-type opioid receptor) of 0.87 nM.
COc1ccc2c3c1O[C@@]1(C)C(=O)CC[C@@]4(NC(=O)/C=C/c5ccc([N+](=O)[O-])cc5)C(C2)N(C)CCC314 (some centres not stated) showed an IC50 (Mu-type opioid receptor) of 104 nM.
O=C(/C=C/c1ccc([N+](=O)[O-])cc1)N[C@@]12C=CC(=O)[C@@H]3Oc4c(O)ccc5c4C31CCN(CC1CC1)C2C5 (some centres not stated) showed an IC50 (Mu-type opioid receptor) of 7.8 nM.
CN1CCC23c4c5ccc(O)c4O[C@@]2(C)C(=O)C=C[C@@]3(NC(=O)/C=C/c2ccc([N+](=O)[O-])cc2)C1C5 (some centres not stated) showed an IC50 (Mu-type opioid receptor) of 0.8 nM.
With C[C@@]12Oc3c(O)ccc4c3C13CCN(CC1CC1)C(C4)[C@]3(NC(=O)CCc1ccc([N+](=O)[O-])cc1)CCC2=O (some centres not stated) the IC50 (Mu-type opioid receptor) was 24 nM.
In the case of COc1ccc2c3c1O[C@H]1C(=O)C=C[C@@]4(NC(=O)/C=C/c5ccc([N+](=O)[O-])cc5)C(C2)N(C)CCC314 (some centres not stated), the IC50 (Mu-type opioid receptor) is reported as 1.01 nM.
In the case of COc1ccc2c3c1O[C@H]1C(=O)CC[C@@]4(NC(=O)/C=C/c5ccc([N+](=O)[O-])cc5)C(C2)N(C)CCC314 (some centres not stated), the IC50 (Mu-type opioid receptor) is reported as 0.44 nM.
For C[C@@]12Oc3c(O)ccc4c3C13CCN(CC1CC1)C(C4)[C@]3(NC(=O)/C=C/c1ccc([N+](=O)[O-])cc1)C=CC2=O (some centres not stated), the IC50 (Mu-type opioid receptor) was 1.88 nM.
C[C@@]12Oc3c(O)ccc4c3C13CCN(CC1CC1)C(C4)[C@]3(NC(=O)/C=C/c1ccc([N+](=O)[O-])cc1)CCC2=O (some centres not stated) gave an IC50 (Mu-type opioid receptor) of 0.52 nM, a Kd [1] of 0.82 nM and a Bmax (fM bound (mg of protein)-1) [2] of 100.
Work on CN1CC[C@]23c4c5ccc(O)c4O[C@H]2C(=O)CC[C@@]3(NC(=O)/C=C/c2ccc([N+](=O)[O-])cc2)[C@H]1C5 yielded an IC50 (Mu-type opioid receptor) of 0.28 nM.
In the case of COc1ccc2c3c1O[C@@]1(C)C(=O)C=C[C@@]4(NC(=O)/C=C/c5ccc([N+](=O)[O-])cc5)C(C2)N(CC2CC2)CCC314 (some centres not stated), the IC50 (Mu-type opioid receptor) is reported as 36.8 nM.
For COc1ccc2c3c1O[C@H]1C(=O)C=C[C@@]4(NC(=O)/C=C/c5ccc([N+](=O)[O-])cc5)C(C2)N(CC2CC2)CCC314 (some centres not stated), the IC50 (Mu-type opioid receptor) was 1.45 nM.
CN1CCC23c4c5ccc(O)c4O[C@H]2C(=O)C=C[C@@]3(NC(=O)/C=C/c2ccc([N+](=O)[O-])cc2)C1C5 (some centres not stated) gave an IC50 (Mu-type opioid receptor) of 1.45 nM.
